# According to BindingDB's records for doi:10.1016/j.bmcl.2011.06.023 (Merck Research Laboratories, 2011):
# Values joined by “and” are separate entries in the source; they are usually repeats but may differ in a detail not shown here. Equal entries are not always repeated.
# Target: Smoothened homolog (Homo sapiens, UniProt Q99835)
# Test: Displacement of BODIPY-cyclopamine from human Smo expressed in HEK293 cells in presence of 2% fetal calf serum
# Procedure, shortened: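 Competition binding: displacement of fluorescently labeled bodipy-cyclopamine from recombinant human Smo expressed in HEK-293 cells. Run in 2% fetal calf serum and, separately, in 20% normal human serum. IC50 values are means of at least five experiments.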
# Sequence of Smoothened homolog (Q99835 whole entry): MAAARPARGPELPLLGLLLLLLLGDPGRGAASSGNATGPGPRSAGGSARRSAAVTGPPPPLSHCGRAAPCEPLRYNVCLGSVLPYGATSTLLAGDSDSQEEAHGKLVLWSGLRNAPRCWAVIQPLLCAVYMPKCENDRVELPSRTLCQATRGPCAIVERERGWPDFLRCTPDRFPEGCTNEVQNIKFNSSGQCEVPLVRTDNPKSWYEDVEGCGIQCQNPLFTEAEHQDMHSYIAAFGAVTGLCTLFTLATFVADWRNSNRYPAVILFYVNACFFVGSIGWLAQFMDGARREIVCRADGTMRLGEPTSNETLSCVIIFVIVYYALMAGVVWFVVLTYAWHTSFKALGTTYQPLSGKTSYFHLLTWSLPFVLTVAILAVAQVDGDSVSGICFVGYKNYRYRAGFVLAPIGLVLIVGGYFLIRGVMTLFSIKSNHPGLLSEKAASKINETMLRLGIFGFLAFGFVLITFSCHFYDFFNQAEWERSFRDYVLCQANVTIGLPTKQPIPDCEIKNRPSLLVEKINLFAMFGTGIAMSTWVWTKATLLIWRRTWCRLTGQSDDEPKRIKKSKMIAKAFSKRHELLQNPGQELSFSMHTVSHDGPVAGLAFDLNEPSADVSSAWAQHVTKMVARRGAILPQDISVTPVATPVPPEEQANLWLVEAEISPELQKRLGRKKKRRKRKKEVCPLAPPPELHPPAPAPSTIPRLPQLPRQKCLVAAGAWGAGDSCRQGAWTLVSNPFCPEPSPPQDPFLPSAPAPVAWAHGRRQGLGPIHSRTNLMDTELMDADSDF
row,SMILES,IC50
1,O=C(Nc1ccccc1-c1ccccc1)N1CCn2c(c(O)n([C@H]3C[C@@H]3c3ccccc3)c2=O)C1,48 nM and 21 nM

# Target: Smoothened (Mus musculus) (UniProt P56726)
# Sequence (P56726 whole entry, looked up): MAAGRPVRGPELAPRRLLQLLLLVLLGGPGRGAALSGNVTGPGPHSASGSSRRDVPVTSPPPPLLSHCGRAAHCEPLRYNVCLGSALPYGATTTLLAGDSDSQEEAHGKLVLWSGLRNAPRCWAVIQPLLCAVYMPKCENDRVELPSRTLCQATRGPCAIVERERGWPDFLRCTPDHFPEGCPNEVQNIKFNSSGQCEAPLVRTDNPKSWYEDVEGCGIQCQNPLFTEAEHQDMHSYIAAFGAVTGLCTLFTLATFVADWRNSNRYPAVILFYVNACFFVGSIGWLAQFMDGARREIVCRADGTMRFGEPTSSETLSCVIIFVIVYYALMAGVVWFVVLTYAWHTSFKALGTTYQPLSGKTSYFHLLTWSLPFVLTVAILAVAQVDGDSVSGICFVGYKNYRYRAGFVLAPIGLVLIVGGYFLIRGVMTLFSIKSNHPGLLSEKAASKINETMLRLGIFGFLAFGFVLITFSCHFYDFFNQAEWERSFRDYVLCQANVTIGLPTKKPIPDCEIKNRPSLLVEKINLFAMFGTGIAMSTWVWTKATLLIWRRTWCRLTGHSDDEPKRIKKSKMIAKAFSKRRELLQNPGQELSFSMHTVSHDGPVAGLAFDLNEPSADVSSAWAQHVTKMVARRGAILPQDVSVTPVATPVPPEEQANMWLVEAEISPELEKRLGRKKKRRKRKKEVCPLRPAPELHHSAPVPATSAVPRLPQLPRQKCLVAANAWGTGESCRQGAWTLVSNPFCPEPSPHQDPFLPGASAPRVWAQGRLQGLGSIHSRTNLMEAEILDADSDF
# Test: Antagonist activity at smoothened expressed in mouse Shh Light2 cells assessed as inhibition of purmorphamine- induced Gli-dependent luciferase gene expression
row,SMILES,IC50
1,O=C(Nc1ccccc1-c1ccccc1)N1CCn2c(c(O)n([C@H]3C[C@@H]3c3ccccc3)c2=O)C1,100 nM and 42 nM and 140 nM
2,C[C@@]12CN(C(=O)Nc3ccnn3-c3ccccc3)CCN1C(=O)N([C@H]1C[C@@H]1c1ccccc1)C2=O,17 nM
3,C[C@@]12CN(C(=O)Nc3ccccc3-c3ccccc3)CCN1C(=O)N([C@H]1C[C@@H]1c1ccccc1)C2=O,23 nM
4,CS(=O)(=O)c1cc(Cl)c(NC(=O)N2CCn3c(c(O)n([C@H]4C[C@@H]4c4ccccc4)c3=O)C2)c(Cl)c1,41 nM
5,O=C(Nc1ccnn1-c1cccc(F)c1)N1CCn2c(c(O)n([C@H]3C[C@@H]3c3ccccc3)c2=O)C1,6 nM
6,O=C(Nc1cccnc1-c1ccsc1)N1CCn2c(c(O)n([C@H]3C[C@@H]3c3ccccc3)c2=O)C1,89 nM
7,C[C@]12CN(C(=O)Nc3ccccc3-c3ccccc3)CCN1C(=O)N([C@H]1C[C@@H]1c1ccccc1)C2=O,1400 nM
8,O=C(Nc1cccc(Cl)c1Cl)N1CCn2c(c(O)n([C@H]3C[C@@H]3c3ccccc3)c2=O)C1,270 nM and 430 nM
9,O=C(Nc1cccnc1-c1ccccc1)N1CCn2c(c(O)n([C@H]3C[C@@H]3c3ccccc3)c2=O)C1,28 nM
10,O=C(Nc1cccc(Cl)c1Cl)N1CCn2c(c(O)n([C@@H]3C[C@H]3c3ccccc3)c2=O)C1,880 nM and 1400 nM
11,O=C(Nc1ccnn1-c1cccc(Cl)c1)N1CCn2c(c(O)n([C@H]3C[C@@H]3c3ccccc3)c2=O)C1,8 nM
